In one series the test system is Reovirus sp. The experiment in a line: Antiviral activity against Reovirus type-1 infected in BHK21 cells assessed as inhibition of virus-induced cytopathogenicity after 3 to 4 days by MTT assay. It counts as functional, organism-based. The note with it: BHK-21.
Series [1] concerns Human immunodeficiency virus 1. The experiment in a line: Antiviral activity against HIV1 infected in human MT4 cells assessed as inhibition of virus-induced cytopathogenicity after 4 days by MTT assay. In kind it is functional, organism-based. Particulars: Human immunodeficiency virus 1, MT4, 96 h. In short, it runs like this:
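MT-4 cells (1 × 10^4/well in RPMI) were infected acutely with HIV-1 IIIB, 100 CCID50 (m.o.i. 0.01), with serial dilutions from 100 µM, 1:5. After 4 days at 37 °C, protection from virus-induced cytopathogenicity was read by MTT. EC50 came from linear regression against untreated controls.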

For a further series, the system named is Human alphaherpesvirus 1. The experiment in a line: Antiviral activity against HSV1 infected in african green monkey Vero 76 cells assessed as reduction in plaque number after 3 days by plaque reduction assay. In kind it is functional, organism-based. Particulars: Human alphaherpesvirus 1, Vero, 72 h.
Series [2] is described as follows: Cytotoxicity against mock-infected MDBK cells after 48 to 96 hrs by MTT assay. It counts as cell-based, Bos taurus. The note with it: cattle. In short, it runs like this: (§1)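 Mock-infected MDBK (6 × 10^5 cells/mL; MEM-E, 10% horse serum, 1 mM pyruvate) or BHK (1 × 10^6 cells/mL; MEM-E, 10% FBS) cells were incubated at 37 °C, 5% CO2 with serial dilutions from 100 µM, 1:5. Viability by MTT after 48–96 h. CC50 from linear regression against untreated controls.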
Background: Formazan colour is commonly taken as a measure of viable cells.

A short description of series [3]: Selectivity index, ratio of CC50 for african green monkey Vero 76 cells to EC50 for Respiratory syncytial virus. In kind it is toxicity, cell-based. The note with it: read-out: Ratio CC50/EC50. The gist of the method:
(§2)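 Mock-infected Vero-76 cells were tested in parallel on the same 24-well plates as the plaque assays (seeding 4 × 10^5 cells/mL, D-MEM with FBS), with serial compound dilutions at 37 °C, 5% CO2. Viability was read after 48–96 h by crystal violet staining. CC50 by linear regression; selectivity index = Vero-76 CC50/EC50 for CVB-5 or RSV.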

The test system of series [4] is Bovine viral diarrhea virus 1. The experiment in a line: Antiviral activity against Bovine viral diarrhea virus infected in MDBK cells assessed as inhibition of virus-induced cytopathogenicity after 3 to 4 days by MTT assay. Particulars: Bovine viral diarrhea virus isolates and strains. It counts as functional, organism-based. In general terms: Protection from cytopathic effect is a common read-out in antiviral testing.

A short description of series [5]: Cytotoxicity against mock-infected BHK21 cells after 48 to 96 hrs by MTT assay. It counts as functional. Particulars: Mesocricetus auratus, BHK-21. In short, it runs like this: as §1
Series [6] in a line: Selectivity index, ratio of CC50 for african green monkey Vero 76 cells to EC50 for Coxsackievirus B5. The note with it: read-out: Ratio CC50/EC50. It counts as toxicity, cell-based. In short, it runs like this: as §2
In the next series the test system is Vaccinia virus. As to the kind of experiment: Antiviral activity against Vaccinia Virus infected in african green monkey Vero 76 cells assessed as reduction in plaque number after 3 days by plaque reduction assay. It counts as functional, organism-based. Particulars: Orthopoxvirus vaccinia, 72 h. In general terms: In a plaque reduction assay, fewer plaques than in the control indicate reduced infectivity or spread.

The next series concerns Coxsackievirus B5. The experiment in a line: Antiviral activity against Coxsackievirus B5 infected in african green monkey Vero 76 cells assessed as reduction in plaque number after 3 days by plaque reduction assay. The note with it: Enterovirus B, 72 h. In kind it is functional, organism-based.
For the next series, the system named is Poliovirus 1. The experiment in a line: Antiviral activity against Poliovirus type 1 Sabin strain infected in african green monkey Vero 76 cells assessed as reduction in plaque number after 2 days by plaque reduction assay. In kind it is functional, organism-based. The note with it: Enterovirus C, 48 h.
The subject of the next series is Yellow fever virus. The experiment in a line: Antiviral activity against Yellow fever virus infected in BHK21 cells assessed as inhibition of virus-induced cytopathogenicity after 3 to 4 days by MTT assay. In kind it is functional, organism-based. The note with it: BHK-21.
A short description of series [7]: Cytotoxicity against mock-infected african green monkey Vero 76 cells after 48 to 96 hrs by MTT assay. In kind it is cell-based. The note with it: chlorocebus sabaeus, mock-infected Vero 76 cells.
Series [8] concerns Vesicular stomatitis virus. The experiment in a line: Antiviral activity against Vesicular stomatitis virus infected in african green monkey Vero 76 cells assessed as reduction in plaque number after 2 days by plaque reduction assay. The note with it: 48 h. It counts as functional, organism-based.
Series [9] relates to Respiratory syncytial virus. As to the kind of experiment: Antiviral activity against Respiratory syncytial virus infected in african green monkey Vero 76 cells assessed as reduction in plaque number after 5 days by plaque reduction assay. It counts as functional, organism-based. Particulars: human respiratory syncytial virus, 120 h.
Series [10] can be described thus: Cytotoxicity against mock-infected human MT4 cells after 96 hrs by MTT assay. It counts as cell-based. The gist of the method: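 Exponentially growing MT-4 cells were seeded at 1 × 10^5 cells/mL in RPMI-1640 with 10% FBS and held at 37 °C, 5% CO2 with serial compound dilutions. Viability was read by MTT after 96 h. CC50 from linear regression against untreated controls.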

The record followed here is ChEMBL document CHEMBL3351523 (Bioorg Med Chem, 2014).

Each structure is given as a SMILES string. A value given as a limit tells only on which side of the number the result lay.

With `Clc1ccc(Cc2nc3cc(Cl)c(Cl)cc3n2C[C@@H]2CCCN3CCCC[C@H]23)cc1Cl`, the half-maximal effective concentration (EC50) was over 100 µM in the series on Reovirus sp.; over 100 µM in series [1]; over 100 µM in the series on Human alphaherpesvirus 1; over 100 µM in [4]; over 100 µM with Vaccinia virus; 9 µM in the series on Coxsackievirus B5. Besides, the concentration giving a half-maximal response (EC50) in the series with Poliovirus 1 was over 100 µM; in the series with Yellow fever virus, over 100 µM; in [8], over 100 µM; in [9] it was 12 µM. In addition, the cytotoxic concentration (CC50) in series [2] was 46 µM; in [5], 52 µM; in [7] it was over 100 µM. For the same compound, the selectivity ratio in series [3] is over 8.33; in [6], over 11.1. Also, in series [10], the cytotoxic concentration (CC50) at 96 h was determined as 9 µM.

As to `Clc1cc2nc(Cc3ccc(Br)cc3)n(C[C@@H]3CCCN4CCCC[C@H]34)c2cc1Cl`, the EC50 in the series with Reovirus sp. is over 100 µM; in [1], over 100 µM; in the series with Human alphaherpesvirus 1 it was over 100 µM; in [4] it was over 100 µM; in the series with Vaccinia virus it was over 100 µM; with Coxsackievirus B5 it was 50 µM. For the same compound, the concentration giving a half-maximal response (EC50) is over 100 µM with Poliovirus 1, over 100 µM with Yellow fever virus, over 100 µM in [8] and 9 µM in [9]. The cytotoxic concentration (CC50) in series [2] is 58 µM; in series [5], 70 µM; in [7] it was over 100 µM. The selectivity ratio in series [3] is over 11.1; in [6], over 2. The compound also registered a CC50 at 96 h in [10] of 12 µM.

As to `FC(F)(F)c1ccc2c(c1)nc(Cc1ccc(Cl)cc1)n2C[C@@H]1CCCN2CCCC[C@H]12`, the concentration giving a half-maximal response (EC50) with Reovirus sp. was over 100 µM; in series [1], over 100 µM; with Human alphaherpesvirus 1, over 100 µM; in series [4], over 100 µM; in the series with Vaccinia virus, over 100 µM; with Coxsackievirus B5, 13 µM. Besides, the half-maximal effective concentration (EC50) was over 100 µM in the series with Poliovirus 1, over 100 µM with Yellow fever virus, over 100 µM in [8] and 15 µM in [9]. In addition, the 50% cytotoxic concentration (CC50) in [2] was 54 µM; in [5], 20 µM; in series [7], over 100 µM. Moreover, the figures for the selectivity ratio in series [3] and in series [6] were over 6.67 and over 7.69, respectively. For the same compound, in [10], the midpoint of cytotoxicity, the CC50 at 96 h, lay at 6 µM.

As to `FC(F)(F)c1ccc2c(c1)nc(Cc1ccc(Br)cc1)n2C[C@@H]1CCCN2CCCC[C@H]12`, the EC50 (with Reovirus sp.; in [1]; in the series with Human alphaherpesvirus 1; in [4]; in the series on Vaccinia virus; with Coxsackievirus B5) was over 100 µM in each case. The EC50 in the series on Poliovirus 1 is over 100 µM; in the series on Yellow fever virus, over 100 µM; in [8] it was over 100 µM; in series [9] it was 25 µM. The values for the half-maximal cytotoxic concentration (CC50) in [2], in series [5] and in series [7] were 40 µM, 20 µM and over 100 µM, respectively. The figures for the selectivity ratio in series [3] and in [6] were over 4 and over 1, respectively. Moreover, half-maximal cytotoxicity in series [10] (CC50 at 96 h) was put at 13 µM.

Regarding `Nc1ccc(Cc2nc3cc(Cl)c(Cl)cc3[nH]2)cc1`, the EC50 in the series on Reovirus sp. was over 100 µM; in [1] it was over 100 µM; in the series on Human alphaherpesvirus 1 it was over 100 µM; in series [4], 22 µM; in the series on Vaccinia virus, over 100 µM; in the series with Coxsackievirus B5 it was 12 µM. Moreover, the EC50 was 80 µM in the series with Poliovirus 1, over 100 µM with Yellow fever virus, over 100 µM in series [8] and 20 µM in series [9]. Also, the results for the CC50 in series [2], in series [5] and in series [7] were 62 µM, 43 µM and 80 µM, respectively. The selectivity ratio in [3] is 4; in series [6], 6.67. For the same compound, the CC50 at 96 h in series [10] stood at 71 µM.

As to `CCCCn1c(Cc2ccc(Cl)c(Cl)c2)nc2cc(C(F)(F)F)ccc21`, the EC50 in the series on Reovirus sp. is over 100 µM; in [1], over 100 µM; in the series on Human alphaherpesvirus 1 it was over 100 µM; in [4], over 100 µM; with Vaccinia virus, 31 µM; in the series on Coxsackievirus B5, 12 µM. Further, the 50% effective concentration (EC50) was over 100 µM in the series with Poliovirus 1, over 100 µM with Yellow fever virus, over 100 µM in series [8] and 9 µM in series [9]. The half-maximal cytotoxic concentration (CC50) is 11 µM in [2], 21 µM in series [5] and over 100 µM in [7]. Further, the selectivity ratio in [3] was over 11.1; in series [6] it was over 8.33. In series [10], this compound gave a CC50 at 96 h of over 100 µM.

Turning to `FC(F)(F)c1ccc2c(c1)nc(C(F)(F)F)n2C[C@@H]1CCCN2CCCC[C@H]12`, the concentration for a half-maximal effect (EC50) in the series with Reovirus sp. was over 100 µM; in [1] it was over 100 µM; in the series with Human alphaherpesvirus 1 it was over 100 µM; in series [4] it was over 100 µM; with Vaccinia virus, over 100 µM; in the series on Coxsackievirus B5, 11 µM. Also, the 50% effective concentration (EC50) with Poliovirus 1 was over 100 µM; in the series on Yellow fever virus it was 33 µM; in [8], over 100 µM; in series [9] it was 22 µM. The CC50 was at least 100 µM in series [2], 80 µM in series [5] and 90 µM in series [7]. Further, the figures for the selectivity ratio in series [3] and in series [6] were 4.09 and 8.18, respectively. Further, the CC50 at 96 h in [10] was 54 µM.

As for `CCC/C=C(\CC)c1nc2ccccc2[nH]1`, the EC50 in the series with Reovirus sp. was over 100 µM; in series [1], over 100 µM; in the series on Human alphaherpesvirus 1, over 100 µM; in [4] it was over 100 µM; with Vaccinia virus, over 100 µM; with Coxsackievirus B5, 90 µM. The EC50 is over 100 µM with Poliovirus 1, over 100 µM in the series with Yellow fever virus, over 100 µM in series [8] and 22 µM in [9]. Also, the half-maximal cytotoxic concentration (CC50) in series [2] was over 100 µM; in series [5], 67 µM; in series [7], at least 100 µM. For the same compound, the selectivity ratio is over 4.54 in series [3] and over 1.11 in series [6]. The same compound yielded a CC50 at 96 h in series [10] of 61 µM.

The EC50 is the concentration that produces a half-maximal response. In general, CC50 refers to the concentration at which the toxic effect on the cells reaches its halfway point.
